The values that follow come from ChEMBL document CHEMBL1122545, “N2-(4-Substituted-2,6-dichlorophenyl)-N1,N1-dimethylformamidines as antihypertensive and diuretic agents” (J Med Chem, 1984).

Data set [1] can be described thus: (§1) Diuretic activity was determined expressed as volume of urine excreted in mL was reported at a dose of 100 mg/Kg. The following applies: in vivo. The format is ADME. The method in brief:
(§2)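 Male SH rats (Okamoto strain), 16 weeks old, dosed orally by gavage with compound dispersed in 3% starch in normal saline at 2 mL/kg. Oral normal saline load, then individual metabolism cages; 0-5 h urine collected, Na+ and K+ measured by flame photometry. Rats redosed at 24 h without the saline load. MABP and HR taken by femoral arterial puncture under local anesthetic 4 h after the second dose.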

Data set [2] deals with Rattus norvegicus. The data set can be described thus: Diuretic activity was determined in SH rats expressed as K(+) (potassium) excreted in milli equivalents was reported for a duration of 5 hours after administration of a dose of 100 mg/Kg. The format is ADME, organism-based, Urine. The following applies: in vivo. In outline: as §2
Data set [3] is described as follows: Diuretic activity was determined expressed as Na+(sodium) excreted in milli equivalents was reported for a duration of 5 hours after administration of a dose of 100 mg/Kg. The format is ADME, Urine. The following applies: in vivo. The method in brief:
as §2

The subject of data set [4] is Rattus norvegicus. In words: Antihypertensive activity determined as heart rate in SH rats, was reported at a dose of 100 mg/Kg. The format is functional. The method in brief:
as §2

The subject of data set [5] is Rattus norvegicus. In words: Antihypertensive activity in SH rats, and mean arterial blood pressure was reported at a dose of 100 mg/Kg. The format is functional, Artery. The method in brief: as §2
The test system of data set [6] is Rattus norvegicus. The data set can be described thus: Diuretic activity was determined in SH rats expressed as K(+) (potassium) excreted in milli equivalents was reported for a duration of 5 hours after administration of a dose of 100 mg/Kg. The format is ADME, organism-based, Urine. The following applies: in vivo. In outline:
as §2

Data set [7] is described as follows: Diuretic activity was determined expressed as Na+(sodium) excreted in milli equivalents was reported for a duration of 5 hours after administration of a dose of 25 mg/Kg. The format is ADME, Urine. The following applies: in vivo. The method in brief: as §2
A short description of data set [8]: Diuretic activity was determined expressed as volume of urine excreted in mL was reported at a dose of 25 mg/Kg. The format is ADME. The following applies: in vivo. The method in brief: as §2
Data set [9] concerns Rattus norvegicus. In words: Diuretic activity was determined in SH rats expressed as K(+) (potassium) excreted in milli equivalents was reported for a duration of 5 hours after administration of a dose of 25 mg/Kg. The format is ADME, organism-based, Urine. The following applies: in vivo. The method in brief:
as §2

Data set [10] has as its system Rattus norvegicus. The data set can be described thus: Antihypertensive activity determined as heart rate in SH rats, was reported at a dose of 25 mg/Kg. The format is functional. In outline:
as §2

In data set [11] the test system is Rattus norvegicus. The data set can be described thus: Antihypertensive activity in SH rats, and mean arterial blood pressure was reported at a dose of 25 mg/Kg. The format is functional, Artery. The method in brief:
as §2

The subject of data set [12] is Rattus norvegicus. The data set can be described thus: Diuretic activity was determined in SH rats expressed as K(+) (potassium) excreted in milli euivalents was reported for a duration of 5 hours after administration of a dose of 100 mg/Kg. The following applies: in vivo.
In data set [13] the test system is Rattus norvegicus. The description is as §1. The format is ADME, organism-based. The following applies: in vivo. In outline: as §2

Consider `COc1ccc(CNc2cc(Cl)c(/N=C/N(C)C)c(Cl)c2)cc1OC`, for which the Diuretic activity in data set [1] is 8.3 mL; in the data set on Rattus norvegicus [2] it was 0.37 m equiv; in data set [3] it was 0.47 m equiv. The same compound had an HR with Rattus norvegicus [4] of 410 beats min-1. This compound came in with an MABP with Rattus norvegicus [5] of 133 mmHg.
Regarding `CN(C)/C=N/c1c(Cl)cc(NCc2ccccc2O)cc1Cl`, the Diuretic activity in data set [1] was 12.3 mL; in the data set with Rattus norvegicus [6] it was 0.68 m equiv; in data set [3], 0.72 m equiv. Besides, the HR with Rattus norvegicus [4] turned out to be 340 beats min-1. For the same compound, the MABP with Rattus norvegicus [5] came out at 150 mmHg.
With `CCN(CC)c1ccc(CNc2cc(Cl)c(/N=C/N(C)C)c(Cl)c2)cc1`, the Diuretic activity in [7] was 2.02 m equiv; in data set [8], 21.3 mL; in the data set with Rattus norvegicus [9] it was 0.71 m equiv. The same compound displayed an HR with Rattus norvegicus [10] of 400 beats min-1. This compound also had an MABP with Rattus norvegicus [11] of 153 mmHg.
Turning to `CN(C)/C=N/c1c(Cl)cc(NCc2cccc(F)c2)cc1Cl`, the results for the Diuretic activity (in data set [1]; with Rattus norvegicus [6]; in [3]) were 25 mL, 0.59 m equiv and 1.93 m equiv, respectively. Besides, the HR with Rattus norvegicus [4] was determined as 290 beats min-1. In addition, in the data set on Rattus norvegicus [5], the MABP was determined as 120 mmHg.
`CN(C)/C=N/c1c(Cl)cc(NCc2cc(Cl)cc(Cl)c2)cc1Cl`: the results for the Diuretic activity (in data set [7]; in data set [8]; with Rattus norvegicus [9]) were 1.34 m equiv, 13.8 mL and 0.42 m equiv, respectively. The HR in the data set on Rattus norvegicus [10] stood at 290 beats min-1. The MABP with Rattus norvegicus [11] is 139 mmHg.
For the compound `COc1ccc(CNc2cc(Cl)c(/N=C/N(C)C)c(Cl)c2)cc1F`, the Diuretic activity is 16.8 mL in [1], 0.43 m equiv in the data set on Rattus norvegicus [2] and 1.15 m equiv in data set [3]. Moreover, the HR with Rattus norvegicus [4] was found to be 320 beats min-1. The compound also displayed an MABP with Rattus norvegicus [5] of 113 mmHg.
Taken in the same sequence, the figures for `COc1cc(CNc2cc(Cl)c(/N=C/N(C)C)c(Cl)c2)cc(OC)c1OC` were 17.5 mL, 0.57 m equiv, 1.4 m equiv, 360 beats min-1 and 138 mmHg.
Consider `CN(C)/C=N/c1c(Cl)cc(NCc2ccc(N(C)C)c(Br)c2)cc1Cl`, for which the Diuretic activity in data set [7] is 1.18 m equiv; in [8] it was 14 mL; in the data set on Rattus norvegicus [9] it was 0.77 m equiv. This compound also displayed an HR in the data set on Rattus norvegicus [10] of 420 beats min-1. The MABP in the data set on Rattus norvegicus [11] was determined as 173 mmHg.
The corresponding values for `CN(C)/C=N/c1c(Cl)cc(NCc2ccc(N(C)C)cc2Br)cc1Cl` are 1.86 m equiv, 19.3 mL, 0.45 m equiv, 280 beats min-1 and 115 mmHg.
Consider `Clc1cccc(Cl)c1NC1=NCCN1` [CLONIDINE], for which the figures for the Diuretic activity (in [1]; with Rattus norvegicus [12]) were 16.4 mL and 0.16 m equiv, respectively. The HR in the data set with Rattus norvegicus [4] amounted to 180 beats min-1; with Rattus norvegicus [10], 220 beats min-1. Also, the MABP turned out to be 102 mmHg with Rattus norvegicus [5] and 113 mmHg in the data set on Rattus norvegicus [11].
For the compound `CN(C)/C=N/c1c(Cl)cc(NCc2cccc(Br)c2)cc1Cl`, the results for the Diuretic activity (in [1]; in [3]; in the data set with Rattus norvegicus [12]) were 19.3 mL, 1.9 m equiv and 0.48 m equiv, respectively. The compound also showed an HR in the data set with Rattus norvegicus [4] of 350 beats min-1. The MABP in the data set on Rattus norvegicus [5] is recorded as 120 mmHg.
In the case of `CN(C)/C=N/c1c(Cl)cc(NCc2cccc(C(F)(F)F)c2)cc1Cl`, the figures for the Diuretic activity (in data set [1]; in the data set with Rattus norvegicus [6]; in data set [3]) were 21.3 mL, 0.5 m equiv and 2.04 m equiv, respectively. In addition, the HR in the data set on Rattus norvegicus [4] turned out to be 420 beats min-1. Moreover, the MABP in the data set on Rattus norvegicus [5] is 165 mmHg.
Consider `CN(C)/C=N/c1c(Cl)cc(NCc2ccc(N(C)C)cc2F)cc1Cl`, for which the Diuretic activity was 2.26 m equiv in [7], 23.5 mL in data set [8] and 0.71 m equiv in the data set on Rattus norvegicus [9]. Moreover, the HR with Rattus norvegicus [10] is 400 beats min-1. The MABP in the data set on Rattus norvegicus [11] was 155 mmHg.
In the case of `NS(=O)(=O)c1cc2c(cc1Cl)NCNS2(=O)=O` [HYDROCHLOROTHIAZIDE], the Diuretic activity in data set [1] came to 13.2 mL; in the data set with Rattus norvegicus [6], 0.65 m equiv; in data set [3], 1.63 m equiv. Also, in the data set on Rattus norvegicus [4], the HR is on record as 436 beats min-1. In the data set with Rattus norvegicus [5], this compound showed an MABP of 153 mmHg.
The corresponding values for `CN(C)/C=N/c1c(Cl)cc(NCc2ccc(-c3ccccc3)cc2)cc1Cl` are 7.3 mL, 0.5 m equiv, 0.46 m equiv, 400 beats min-1 and 143 mmHg.
Take `CN(C)/C=N/c1c(Cl)cc(NCc2ccc(N(C)C)cc2)cc1Cl`: the Diuretic activity in data set [7] was 0.55 m equiv; in data set [8] it was 5.5 mL; with Rattus norvegicus [9], 0.39 m equiv. The compound also showed an HR in the data set with Rattus norvegicus [10] of 450 beats min-1. Besides, the MABP in the data set on Rattus norvegicus [11] came out at 171 mmHg.
For `CC(=O)Nc1ccc(CNc2cc(Cl)c(/N=C/N(C)C)c(Cl)c2)cc1`, the values for the Diuretic activity (in the data set with Rattus norvegicus [6]; in the data set with Rattus norvegicus [13]; in data set [3]) were 0.62 m equiv, 9.5 mL and 0.66 m equiv, respectively. The HR with Rattus norvegicus [4] was 340 beats min-1. In the data set with Rattus norvegicus [5], this compound had an MABP of 150 mmHg.
